“Also recorded” adds a separate entry of the source. Read-outs that look alike come from different tables or passages of the source.
Columns and labels:
purified iNicSnFR3a [1] = test: Fluorescence dose–response relations of purified iNicSnFR3a; assay type: biochemical; conditions: for sensitivity of iNicSnFR3a and iNicSnFR3b to other α4β2 agonists: unpublished data; for ΔFmax/F0: excitation 485 nm, 3× PBS, 25°C
[2] = tested on: iNicSnFR3a_ER expressed in HeLa cells; test: Time-resolved fluorescence, iNicSnFR3a_ER in transfected HeLa cells; assay type: cell-based, human; conditions: Fig. 5 E; normalized to nicotine (100 µM)
[3] = tested on: T. sp X513 OpuBC homologue; test: Isothermal titration calorimetry with purified PBPs; assay type: binding, Thermoanaerobacter sp X513
[4] = tested on: iNicSnFR3a_PM expressed in HeLa cells; test: Time-resolved fluorescence, iNicSnFR3a_PM in transfected HeLa cells; assay type: cell-based, human; conditions: Fig. 5 E; normalized to nicotine (100 µM)
[5] = tested on: _PM constructs in HeLa cells and hippocampal neurons; conditions: applied [nicotine] ≤ 5 µM; mean ± SEM, n = 8 cells
[6] = tested on: _ER constructs in HeLa cells and hippocampal neurons; conditions: applied [nicotine] ≤ 5 µM; mean ± SEM, n = 8 cells
[7] = cited from earlier work
[8] = tested on: iNicSnFR3a_ER in human dopaminergic neurons
[9] = tested on: iNiSnFR3a_Y357A_PM in HeLa cells; conditions: concentrations ≤300 µM
iNicSnFR3a = test: Stopped-flow kinetics of ligand binding to iNicSnFR3a
iNicSnFR1 = conditions: read-out: apparent nicotine EC50
[10] = cited from earlier work; for pKa: no reference printed; for logD7.4: ref Smith et al., 2012
[11] = tested on: iNicSnFR3 biosensors targeted to the ER; assay type: cell-based
purified iNicSnFR3a [12] = test: Isothermal titration calorimetry with purified iNicSnFR3a; assay type: binding; conditions: PBS, 25°C
Method in brief: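 Calorimetric titration: 100 µM protein in the cell titrated with 1 mM test ligand in PBS at 25°C. Binding isotherm yields equilibrium dissociation constant and stoichiometry (moles ligand per mole protein).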

[13] = tested on: AAV_iNicSnFR3b_ER in cultured mouse hippocampal neurons
[14] = tested on: iNicSnFR3a and iNicSnFR3b in HeLa cells and neurons; assay type: cell-based
α7 nAChRs = conditions: cited from earlier work
α4β2 nAChRs [15] = conditions: cited from earlier work
α4β2 nAChRs [16] = conditions: ref Turner et al., 2011; Marks et al., 2015; Govind et al., 2017; cited from earlier work
[17] = tested on: AAV2/1.syn1.iNicSnFR3b_ER in cultured hippocampal neurons; test: Time-resolved fluorescence, iNicSnFR3b_ER in cultured hippocampal neurons; assay type: cell-based, mouse; conditions: compared with nicotine responses and with varenicline responses on the PM
[18] = ref Coe et al., 2005, Mihalak et al., 2006

Q: Which “sensitivity of iNicSnFR3a and iNicSnFR3b to other α4β2 agonists” value (from here on “sensitivity of iNicSnFR3a and iNicSnFR3b”) (purified iNicSnFR3a [1]) does the source give for c1cncc(OC[C@@H]2CCN2)c1 [A-85380] here?
A: less sensitive

Q: For CC(=O)OCC[N+](C)(C)C [ACh, acetylcholine], which fluorescence increases [2] is on record?
A: only nicotine evoked fluorescence increases

Q: What about the “binding to the purified protein” value [3] of the same molecule?
A: bind to this protein

Q: And the fluorescence increases [4]?
A: comparable fluorescence increases

Q: For C[N+](C)(C)CC(=O)O [betaine], which “binding to the purified protein” value [3] is on record?
A: bind to this protein

Q: Which “binding to the purified protein” value [3] does the source give for C[N+](C)(C)CCO [choline] here?
A: bind to this protein

Q: And the “EC50 for choline relative to nicotine” value (purified iNicSnFR3a [1]; Fig. 2 C)?
A: more than fourfold greater

Q: Which ΔF (purified iNicSnFR3a [1]; Fig. 2 C) does the source give for CN1C(=O)CC[C@H]1c1cccnc1 [cotinine] here?
A: near-zero ΔF values

Q: Which “sensitivity of iNicSnFR3a and iNicSnFR3b” value (purified iNicSnFR3a [1]) does the source give for O=c1cccc2n1C[C@@H]1CNC[C@H]2C1 [cytisine] here?
A: less sensitive

Q: For c1cnc2c(c1)O[C@H]1CCN3CC[C@@]1(C2)C3 [dianicline], which “sensitivity of iNicSnFR3a and iNicSnFR3b” value (purified iNicSnFR3a [1]) is on record?
A: less sensitive

Q: Which “[ΔF/F0]/[nicotine]” value [5] does the source give for CN1CCC[C@H]1c1cccnc1 [nicotine, (—)–Nicotine] here?
A: 0.063 ± 0.13 µM⁻¹

Q: What about the “[ΔF/F0]/[nicotine]” value [6] of the same molecule?
A: 0.075 ± 0.019 µM⁻¹

Q: And the half-time of metabolism ([7]; in humans, ref Benowitz et al., 1991)?
A: ~20 min

Q: And the “peak [nicotine] in the plasma and brain of a smoker” value ([7]; ref Benowitz et al., 1991, Rollema et al., 2010)?
A: ~1 µM

Q: And the “maximum ΔF/F0” value [8]?
A: 3–4

Q: What about the “slope [ΔF/F0]/[nicotine]” value ([8]; [nicotine] ≤ 5 µM, Fig. 6 F inset) of the same molecule?
A: 0.087 µM⁻¹

Q: And the EC50 ([8]; read-out: [nicotine] giving half-ΔFmax/F0)?
A: ~20 µM

Q: What about the fluorescence increases [2] of the same molecule?
A: only nicotine evoked fluorescence increases

Q: And the “nicotine-induced ΔF” value [9]?
A: no detectable nicotine-induced ΔF

Q: What about the fluorescence increases [4] of the same molecule?
A: comparable fluorescence increases

Q: What about the “decrease in EC50 as the pH is increased from 6.0 to 9.0” value (purified iNicSnFR3a [1]; Fig. 3 I) of the same molecule?
A: ~20 fold

Q: What about the “EC50 for nicotine relative to EC50 for N’MeNic” value (purified iNicSnFR3a [1]; pH 6.0 to 9.0, Fig. 3 I) of the same molecule?
A: 1.25- to 2 fold

Q: What about the ΔFmax/F0 (purified iNicSnFR3a [1]; pH 7.5) of the same molecule?
A: 14.5

Q: And the ΔFmax/F0 (purified iNicSnFR3a [1]; pH 9.0)?
A: 3.5

Q: What about the “koff-ext (extrapolation to zero [nicotine])” value (iNicSnFR3a; 25°C, PBS) of the same molecule?
A: 2.0 s⁻¹

Q: And the Kd (iNicSnFR3a; read-out: equilibrium-binding constant Kd = koff/kon, stopped-flow)?
A: 29 µM

Q: And the EC50 (iNicSnFR1)?
A: 250 µM

Q: And the pKa [10]?
A: 7.5–8

Q: And the pKa ([10]; listed as Nicotine)?
A: 7.5–8.1

Q: And the logD7.4 [10]?
A: −0.04

Q: And the “[nicotine] in the ER versus the extracellular value” [11]?
A: within twofold; also recorded: less than twofold

Q: And the “time for nicotine to leave the ER after removal from the extracellular solution” value [11]?
A: ≤ 10 s

Q: And the Kd (purified iNicSnFR3a [12])?
A: 10 ± 2.5 µM

Q: What about the diffusion constant [13] of the same molecule?
A: ~1 µm^2/ms

Q: What about the “time scale of complete response” value ([13]; cell in ROI 3, ∼150 µm from the pipette tip) of the same molecule?
A: ~10 s

Q: And the “time of fluorescence increase” value ([13]; cell within 10 µm of the pipette tip)?
A: < 1 s

Q: With c1cnc2cc3c(cc2n1)[C@@H]1CNC[C@H]3C1 [varenicline] as the molecule, how does the EC50 [14] read?
A: 1 to 4 µM

Q: And the half-life ([7]; human plasma, ref Faessel et al., 2006)?
A: ~24 h

Q: What about the agonist type (α7 nAChRs; no reference printed) of the same molecule?
A: full agonist

Q: And the “potency relative to ACh” value (α7 nAChRs; [18])?
A: more potent than ACh

Q: What about the “agonist character for iNicSnFR3 fluorescence” value (purified iNicSnFR3a [1]) of the same molecule?
A: highly potent full agonist

Q: What about the “varenicline EC50 relative to nicotine” value (purified iNicSnFR3a [1]; purified iNicSnFR3a) of the same molecule?
A: approximately sixfold less

Q: And the agonist type (α4β2 nAChRs [15]; no reference printed)?
A: partial agonist

Q: What about the “potency relative to ACh” value (α4β2 nAChRs [15]; [18]) of the same molecule?
A: more potent than ACh

Q: And the “inferred Kd relative to nicotine” value (iNicSnFR3a; stopped-flow)?
A: approximately threefold less

Q: What about the “effect of exposure on α4β2 nAChRs” value (α4β2 nAChRs [16]) of the same molecule?
A: up-regulates

Q: And the “growth and decay phases of the ER varenicline-induced fluorescence” value [17]?
A: clearly slower

Q: What about the pKa [10] of the same molecule?
A: 9.5–10

Q: And the logD7.4 [10]?
A: −1.27

Q: What about the “time for varenicline to leave the ER after leaving the external solution” value ([11]; clinically relevant sub-µM concentrations) of the same molecule?
A: at most 60 s

Q: And the Kd (purified iNicSnFR3a [12])?
A: 3.5 µM
